Results reported in paper PMC9321909 (British Journal of Haematology, 2022).
“Also recorded” adds a separate entry of the source.

Assay: Safety: treatment-emergent adverse events, NCI CTCAE v4.03
Type: in vivo, human (Chinese patients)
How it was run: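 Patients took oral test compound at 320 mg QD or 160 mg BID until progression or unacceptable toxicity. AEs were graded per NCI CTCAE v4.03, and treatment-emergent AEs were summarized. AEs of special interest included haemorrhage, atrial fibrillation/flutter, hypertension, second primary malignancies, tumour lysis syndrome, infections and cytopenias. Percentages use patients receiving ≥1 dose as the denominator.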

SMILES: C=CC(=O)N1CCC([C@@H]2CCNc3c(C(N)=O)c(-c4ccc(Oc5ccccc5)cc4)nn32)CC1 [zanubrutinib]
- Anaemia, TEAE any grade (160 mg BID (n = 34)): 12 (35.3) n (%)
- Anaemia, grade ≥ 3 TEAE (160 mg BID (n = 34)): 4 (11.8) n (%)
- Atrial fibrillation/flutter, any grade TEAE of special interest (160 mg BID (n = 34)): 0 (0.0) n (%)
- Cough, TEAE any grade (160 mg BID (n = 34)): 5 (14.7) n (%)
- Cytopenias: Anaemia, any grade TEAE of special interest (160 mg BID (n = 34)): 14 (41.2) n (%)
- Cytopenias: Neutropenia, any grade TEAE of special interest (160 mg BID (n = 34)): 18 (52.9) n (%)
- Cytopenias: Thrombocytopenia, any grade TEAE of special interest (160 mg BID (n = 34)): 9 (26.5) n (%)
- Haemorrhage, any grade TEAE of special interest (160 mg BID (n = 34)): 11 (32.4) n (%)
- Hematuria, TEAE any grade (160 mg BID (n = 34)): 6 (17.6) n (%)
- Hypertension, any grade TEAE of special interest (160 mg BID (n = 34)): 0 (0.0) n (%)
- Hyperuricemia, TEAE any grade (160 mg BID (n = 34)): 6 (17.6) n (%)
- Infections, any grade TEAE of special interest (160 mg BID (n = 34)): 19 (55.9) n (%)
- Major haemorrhage, any grade TEAE of special interest (160 mg BID (n = 34)): 1 (2.9) n (%)
- Neutropenia, grade ≥ 3 TEAE (160 mg BID (n = 34)): 4 (11.8) n (%)
- Neutrophil count decreased, TEAE any grade (160 mg BID (n = 34)): 17 (50.0) n (%)
- Neutrophil count decreased, grade ≥ 3 TEAE (160 mg BID (n = 34)): 6 (17.6) n (%)
- Patients with ≥1 TEAE of special interest, any grade (160 mg BID (n = 34)): 30 (88.2) n (%)
- Patients with ≥1 any‐grade TEAE (160 mg BID (n = 34)): 33 (97.1) n (%)
- Patients with ≥1 grade 3 or higher TEAE (160 mg BID (n = 34)): 18 (52.9) n (%)
- Platelet count decreased, TEAE any grade (160 mg BID (n = 34)): 8 (23.5) n (%)
- Platelet count decreased, grade ≥ 3 TEAE (160 mg BID (n = 34)): 1 (2.9) n (%)
- Pneumonia, TEAE any grade (160 mg BID (n = 34)): 6 (17.6) n (%)
- Pneumonia, grade ≥ 3 TEAE (160 mg BID (n = 34)): 3 (8.8) n (%)
- Rash, TEAE any grade (160 mg BID (n = 34)): 8 (23.5) n (%)
- Second primary malignancies, any grade TEAE of special interest (160 mg BID (n = 34)): 0 (0.0) n (%)
- Thrombocytopenia, grade ≥ 3 TEAE (160 mg BID (n = 34)): 1 (2.9) n (%)
- Tumour lysis syndrome, any grade TEAE of special interest (160 mg BID (n = 34)): 0 (0.0) n (%)
- Upper respiratory tract infection, TEAE any grade (160 mg BID (n = 34)): 10 (29.4) n (%)
- Upper respiratory tract infection, grade ≥ 3 TEAE (160 mg BID (n = 34)): 2 (5.9) n (%)
- Weight increased, TEAE any grade (160 mg BID (n = 34)): 5 (14.7) n (%)
- White blood cell count decreased, TEAE any grade (160 mg BID (n = 34)): 11 (32.4) n (%)
- White blood cell count decreased, grade ≥ 3 TEAE (160 mg BID (n = 34)): 1 (2.9) n (%)
- White blood cell count increased, grade ≥ 3 TEAE (160 mg BID (n = 34)): 2 (5.9) n (%)
- Anaemia, TEAE any grade (320 mg QD (n = 10)): 4 (40.0) n (%)
- Anaemia, grade ≥ 3 TEAE (320 mg QD (n = 10)): 1 (10.0) n (%)
- Atrial fibrillation/flutter, any grade TEAE of special interest (320 mg QD (n = 10)): 0 (0.0) n (%)
- Cough, TEAE any grade (320 mg QD (n = 10)): 3 (30.0) n (%)
- Cytopenias: Anaemia, any grade TEAE of special interest (320 mg QD (n = 10)): 4 (40.0) n (%)
- Cytopenias: Neutropenia, any grade TEAE of special interest (320 mg QD (n = 10)): 7 (70.0) n (%)
- Cytopenias: Thrombocytopenia, any grade TEAE of special interest (320 mg QD (n = 10)): 3 (30.0) n (%)
- Haemorrhage, any grade TEAE of special interest (320 mg QD (n = 10)): 4 (40.0) n (%)
- Hematuria, TEAE any grade (320 mg QD (n = 10)): 3 (30.0) n (%)
- Hypertension, any grade TEAE of special interest (320 mg QD (n = 10)): 1 (10.0) n (%)
- Hyperuricemia, TEAE any grade (320 mg QD (n = 10)): 3 (30.0) n (%)
- Infections, any grade TEAE of special interest (320 mg QD (n = 10)): 7 (70.0) n (%)
- Major haemorrhage, any grade TEAE of special interest (320 mg QD (n = 10)): 0 (0.0) n (%)
- Neutropenia, grade ≥ 3 TEAE (320 mg QD (n = 10)): 0 (0.0) n (%)
- Neutrophil count decreased, TEAE any grade (320 mg QD (n = 10)): 7 (70.0) n (%)
- Neutrophil count decreased, grade ≥ 3 TEAE (320 mg QD (n = 10)): 5 (50.0) n (%)
- Patients with ≥1 TEAE of special interest, any grade (320 mg QD (n = 10)): 10 (100.0) n (%)
- Patients with ≥1 any‐grade TEAE (320 mg QD (n = 10)): 10 (100.0) n (%)
- Patients with ≥1 grade 3 or higher TEAE (320 mg QD (n = 10)): 6 (60.0) n (%)
- Platelet count decreased, TEAE any grade (320 mg QD (n = 10)): 2 (20.0) n (%)
- Platelet count decreased, grade ≥ 3 TEAE (320 mg QD (n = 10)): 1 (10.0) n (%)
- Pneumonia, TEAE any grade (320 mg QD (n = 10)): 3 (30.0) n (%)
- Pneumonia, grade ≥ 3 TEAE (320 mg QD (n = 10)): 0 (0.0) n (%)
- Rash, TEAE any grade (320 mg QD (n = 10)): 2 (20.0) n (%)
- Second primary malignancies, any grade TEAE of special interest (320 mg QD (n = 10)): 0 (0.0) n (%)
- Thrombocytopenia, grade ≥ 3 TEAE (320 mg QD (n = 10)): 1 (10.0) n (%)
- Tumour lysis syndrome, any grade TEAE of special interest (320 mg QD (n = 10)): 0 (0.0) n (%)
- Upper respiratory tract infection, TEAE any grade (320 mg QD (n = 10)): 5 (50.0) n (%)
- Upper respiratory tract infection, grade ≥ 3 TEAE (320 mg QD (n = 10)): 2 (20.0) n (%)
- Weight increased, TEAE any grade (320 mg QD (n = 10)): 3 (30.0) n (%)
- White blood cell count decreased, TEAE any grade (320 mg QD (n = 10)): 3 (30.0) n (%)
- White blood cell count decreased, grade ≥ 3 TEAE (320 mg QD (n = 10)): 1 (10.0) n (%)
- White blood cell count increased, grade ≥ 3 TEAE (320 mg QD (n = 10)): 1 (10.0) n (%)
- Anaemia, TEAE any grade (Total (N = 44)): 16 (36.4) n (%)
- Anaemia, grade ≥ 3 TEAE (Total (N = 44)): 5 (11.4) n (%)
- Atrial fibrillation/flutter, any grade TEAE of special interest (Total (N = 44)): 0 (0.0) n (%)
- Cough, TEAE any grade (Total (N = 44)): 8 (18.2) n (%)
- Cytopenias: Anaemia, any grade TEAE of special interest (Total (N = 44)): 18 (40.9) n (%)
- Cytopenias: Neutropenia, any grade TEAE of special interest (Total (N = 44)): 25 (56.8) n (%)
- Cytopenias: Thrombocytopenia, any grade TEAE of special interest (Total (N = 44)): 12 (27.3) n (%)
- Haemorrhage, any grade TEAE of special interest (Total (N = 44)): 15 (34.1) n (%)
- Hematuria, TEAE any grade (Total (N = 44)): 9 (20.5) n (%)
- Hypertension, any grade TEAE of special interest (Total (N = 44)): 1 (2.3) n (%)
- Hyperuricemia, TEAE any grade (Total (N = 44)): 9 (20.5) n (%)
- Infections, any grade TEAE of special interest (Total (N = 44)): 26 (59.1) n (%)
- Major haemorrhage, any grade TEAE of special interest (Total (N = 44)): 1 (2.3) n (%)
- Neutropenia, grade ≥ 3 TEAE (Total (N = 44)): 4 (9.1) n (%)
- Neutrophil count decreased, TEAE any grade (Total (N = 44)): 24 (54.5) n (%)
- Neutrophil count decreased, grade ≥ 3 TEAE (Total (N = 44)): 11 (25.0) n (%)
- Patients with ≥1 TEAE of special interest, any grade (Total (N = 44)): 40 (90.9) n (%)
- Patients with ≥1 any‐grade TEAE (Total (N = 44)): 43 (97.7) n (%)
- Patients with ≥1 grade 3 or higher TEAE (Total (N = 44)): 24 (54.5) n (%)
- Platelet count decreased, TEAE any grade (Total (N = 44)): 10 (22.7) n (%)
- Platelet count decreased, grade ≥ 3 TEAE (Total (N = 44)): 2 (4.5) n (%)
- Pneumonia, TEAE any grade (Total (N = 44)): 9 (20.5) n (%)
- Pneumonia, grade ≥ 3 TEAE (Total (N = 44)): 3 (6.8) n (%)
- Rash, TEAE any grade (Total (N = 44)): 10 (22.7) n (%)
- Second primary malignancies, any grade TEAE of special interest (Total (N = 44)): 0 (0.0) n (%)
- Thrombocytopenia, grade ≥ 3 TEAE (Total (N = 44)): 2 (4.5) n (%)
- Tumour lysis syndrome, any grade TEAE of special interest (Total (N = 44)): 0 (0.0) n (%)
- Upper respiratory tract infection, TEAE any grade (Total (N = 44)): 15 (34.1) n (%)
- Upper respiratory tract infection, grade ≥ 3 TEAE (Total (N = 44)): 4 (9.1) n (%)
- Weight increased, TEAE any grade (Total (N = 44)): 8 (18.2) n (%)
- White blood cell count decreased, TEAE any grade (Total (N = 44)): 14 (31.8) n (%)
- White blood cell count decreased, grade ≥ 3 TEAE (Total (N = 44)): 2 (4.5) n (%)
- White blood cell count increased, grade ≥ 3 TEAE (Total (N = 44)): 3 (6.8) n (%)
- AEs leading to dose reduction (all 44 patients): no AEs leading to dose reduction
- neutrophil count decreased, most common adverse event (any grade) (all 44 patients): 54.5%
- neutrophil count decreased, most common grade 3 or higher AE (all 44 patients): 25.0%
- patients with AEs leading to dose interruption (all 44 patients): 18.2%
- patients with AEs leading to treatment discontinuation (all 44 patients): 4.5%
- reports of second primary malignancies, tumour lysis syndrome, atrial fibrillation/flutter (all 44 patients): no reports
- grade of haemorrhagic events (all events except one non‐serious grade 3 purpura): grade 1–2; also recorded: grade 1 or 2
- dose‐limiting toxicity (DLT) events (part I, 160 mg BID and 320 mg QD): No DLT events
